For one test, the target named is CDK7/Cyclin H/MNAT1 (Homo sapiens, UniProt P50613). The experiment in a line: Adapta Eu kinase assay. The test is classed as biochemical. The method, boiled down:
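CDK7/Cyclin H/MNAT1 complex tested by an outside contract service in Adapta Eu format, with ATP at its Km concentration.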

A further test addresses CDK7 (Homo sapiens, UniProt P50613). Kind of test: Immunoblot analysis of CDK7 degradation in Jurkat cells. The test is classed as cell-based. Conditions: Jurkat cells, 16 h, Western blot. The method, boiled down: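 Jurkat cells received test compound at 0.1 or 1 μM for 16 h, 0.1 μM for 0.5–24 h, or a concentration series for 6 h. Other arms were pretreated 2 h with MG132, MLN-4924, parent CDK7 inhibitor or VHL ligand, or used VHL-knockout Jurkat (6 h). Blots: RIPA lysis, 4–20% SDS-PAGE, nitrocellulose, anti-CDK7 1:1000, β-actin 1:5000, IRDye secondaries. Mean ± SEM of three biological replicates.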
In general terms: Immunoblotting shows a protein as a band on a membrane.

pIC50: −log10 of the molar value. Where two headings read alike, the source gives them in different places.

CDK7/Cyclin H/MNAT1, sequence (P50613 whole entry): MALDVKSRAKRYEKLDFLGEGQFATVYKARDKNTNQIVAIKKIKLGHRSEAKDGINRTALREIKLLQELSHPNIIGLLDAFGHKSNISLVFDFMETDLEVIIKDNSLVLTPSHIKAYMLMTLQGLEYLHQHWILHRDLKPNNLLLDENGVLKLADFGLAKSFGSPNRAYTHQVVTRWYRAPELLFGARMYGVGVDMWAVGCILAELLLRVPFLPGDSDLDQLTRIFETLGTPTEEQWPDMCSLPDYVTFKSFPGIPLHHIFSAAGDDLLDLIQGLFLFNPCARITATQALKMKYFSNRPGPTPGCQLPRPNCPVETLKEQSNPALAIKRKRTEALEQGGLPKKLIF
CDK7/Cyclin H/MNAT1, sequence (P51946 whole entry partner): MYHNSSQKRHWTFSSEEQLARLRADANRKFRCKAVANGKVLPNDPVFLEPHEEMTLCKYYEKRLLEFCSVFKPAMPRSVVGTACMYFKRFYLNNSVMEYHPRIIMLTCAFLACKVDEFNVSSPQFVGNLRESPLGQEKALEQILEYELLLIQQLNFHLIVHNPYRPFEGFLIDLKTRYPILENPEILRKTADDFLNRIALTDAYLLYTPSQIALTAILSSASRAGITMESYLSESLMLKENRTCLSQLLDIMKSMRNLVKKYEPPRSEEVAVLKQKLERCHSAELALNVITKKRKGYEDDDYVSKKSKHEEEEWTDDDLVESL
CDK7/Cyclin H/MNAT1, sequence (P51948 whole entry partner): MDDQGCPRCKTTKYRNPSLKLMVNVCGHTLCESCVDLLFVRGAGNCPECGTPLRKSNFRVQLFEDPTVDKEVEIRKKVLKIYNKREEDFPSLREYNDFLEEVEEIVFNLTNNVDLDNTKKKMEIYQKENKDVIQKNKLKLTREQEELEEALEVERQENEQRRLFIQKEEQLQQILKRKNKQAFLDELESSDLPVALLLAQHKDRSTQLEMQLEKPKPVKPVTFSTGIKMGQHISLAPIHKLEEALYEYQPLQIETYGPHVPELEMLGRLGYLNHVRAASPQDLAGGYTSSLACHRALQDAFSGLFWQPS
CDK7, sequence (P50613 2-346 limits assumed): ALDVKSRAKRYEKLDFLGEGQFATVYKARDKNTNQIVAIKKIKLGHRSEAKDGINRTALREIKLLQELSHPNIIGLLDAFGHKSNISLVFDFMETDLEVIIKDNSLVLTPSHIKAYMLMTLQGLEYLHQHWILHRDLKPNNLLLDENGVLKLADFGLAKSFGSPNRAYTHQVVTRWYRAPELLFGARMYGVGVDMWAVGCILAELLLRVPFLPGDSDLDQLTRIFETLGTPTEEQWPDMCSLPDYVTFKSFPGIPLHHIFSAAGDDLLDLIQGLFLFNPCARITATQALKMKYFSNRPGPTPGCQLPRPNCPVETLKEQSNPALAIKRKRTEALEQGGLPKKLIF
CDK7, sequence (P51946 whole entry partner): as the sequence (P51946 whole entry partner) above
CDK7, sequence (P51948 whole entry partner): as the sequence (P51948 whole entry partner) above

What is called pIC50 is the IC50 on a negative log10 scale, so that one unit is a factor of ten. With `CN(C)C[C@@H](NC(=O)N1Cc2c(NC(=O)c3ccc(C(=O)NCCCC#Cc4cccc5c4C(=O)N(C4CCC(=O)NC4=O)C5=O)cc3)n[nH]c2C1(C)C)c1ccccc1` (stereo partly drawn) [Compound 8, N1-(5-(((S)-2-(dimethylamino)-1-phenylethyl)carbamoyl)-6,6-dimethyl-1,4,5,6-tetrahydropyrrolo[3,4-c]pyrazol-3-yl)-N4-(5-(2-(2,6-dioxopiperidin-3-yl)-1,3-dioxoisoindolin-4-yl)pent-4-yn-1-yl)terephthalamide], the pIC50 against CDK7/Cyclin H/MNAT1 was 8.16.
`Cc1ncsc1-c1ccc([C@H](C)NC(=O)[C@@H]2C[C@@H](O)CN2C(=O)[C@@H](NC(=O)CCNC(=O)c2ccc(C(=O)Nc3n[nH]c4c3CN(C(=O)N[C@H](CN(C)C)c3ccccc3)C4(C)C)cc2)C(C)(C)C)cc1` [Compound 10, N1-(5-(((S)-2-(dimethylamino)-1-phenylethyl)carbamoyl)-6,6-dimethyl-1,4,5,6-tetrahydropyrrolo[3,4-c]pyrazol-3-yl)-N4-(3-(((S)-1-((2S,4R)-4-hydroxy-2-(((S)-1-(4-(4-methylthiazol-5-yl)phenyl)ethyl)carbamoyl)pyrrolidin-1-yl)-3,3-dimethyl-1-oxobutan-2-yl)amino)-3-oxopropyl)terephthalamide]: the “CDK7 degradation (in words)” value at CDK7 (1 μM) was “moderate degradation”.
On to `Cc1ncsc1-c1ccc([C@H](C)NC(=O)[C@@H]2C[C@@H](O)CN2C(=O)[C@@H](NC(=O)CCCCCCCNC(=O)c2ccc(C(=O)Nc3n[nH]c4c3CN(C(=O)N[C@H](CN(C)C)c3ccccc3)C4(C)C)cc2)C(C)(C)C)cc1` [Compound 13, N1-(5-(((S)-2-(dimethylamino)-1-phenylethyl)carbamoyl)-6,6-dimethyl-1,4,5,6-tetrahydropyrrolo[3,4-c]pyrazol-3-yl)-N4-(8-(((S)-1-((2S,4R)-4-hydroxy-2-(((S)-1-(4-(4-methylthiazol-5-yl)phenyl)ethyl)carbamoyl)pyrrolidin-1-yl)-3,3-dimethyl-1-oxobutan-2-yl)amino)-8-oxooctyl)terephthalamide], for which, on CDK7/Cyclin H/MNAT1, the pIC50 was 8.11. The “reduction in CDK7 protein” value at CDK7 (0.1 μM or 1 μM) is on record as “more than 80%”.
On CDK7/Cyclin H/MNAT1, `Cc1ncsc1-c1ccc([C@H](C)NC(=O)[C@@H]2C[C@@H](O)CN2C(=O)[C@@H](NC(=O)CCOCCOCCNC(=O)c2ccc(C(=O)Nc3n[nH]c4c3CN(C(=O)N[C@H](CN(C)C)c3ccccc3)C4(C)C)cc2)C(C)(C)C)cc1` [Compound 15, N1-(5-(((S)-2-(dimethylamino)-1-phenylethyl)carbamoyl)-6,6-dimethyl-1,4,5,6-tetrahydropyrrolo[3,4-c]pyrazol-3-yl)-N4-(2-(2-(3-(((S)-1-((2S,4R)-4-hydroxy-2-(((S)-1-(4-(4-methylthiazol-5-yl)phenyl)ethyl)carbamoyl)pyrrolidin-1-yl)-3,3-dimethyl-1-oxobutan-2-yl)amino)-3-oxopropoxy)ethoxy)ethyl)terephthalamide] showed a pIC50 of 8.12.
At CDK7/Cyclin H/MNAT1, `Cc1ncsc1-c1ccc([C@H](C)NC(=O)[C@@H]2C[C@@H](O)CN2C(=O)[C@@H](NC(=O)CCCCCc2ccc(C(=O)Nc3n[nH]c4c3CN(C(=O)N[C@H](CN(C)C)c3ccccc3)C4(C)C)cc2)C(C)(C)C)cc1` [Compound 18, N-((S)-2-(dimethylamino)-1-phenylethyl)-3-(4-(6-(((S)-1-((2S,4R)-4-hydroxy-2-(((S)-1-(4-(4-methylthiazol-5-yl)phenyl)ethyl)carbamoyl)pyrrolidin-1-yl)-3,3-dimethyl-1-oxobutan-2-yl)amino)-6-oxohexyl)benzamido)-6,6-dimethyl-4,6-dihydropyrrolo[3,4-c]pyrazole-5(1H)-carboxamide] had a pIC50 of 7.69. The “CDK7 degradation (in words)” value at CDK7 (0.1 μM or 1 μM) is “slightly decreased degradation activity”.
The compound `Cc1ncsc1-c1ccc(CNC(=O)C2CC(O)CN2C(=O)C(NC(=O)C2(F)CC2)C(C)(C)C)c(OCCCCCCCCNC(=O)c2ccc(C(=O)Nc3n[nH]c4c3CN(C(=O)N[C@H](CN(C)C)c3ccccc3)C4(C)C)cc2)c1` (stereo partly drawn) [Compound 20, N1-(5-(((S)-2-(dimethylamino)-1-phenylethyl)carbamoyl)-6,6-dimethyl-1,4,5,6-tetrahydropyrrolo[3,4-c]pyrazol-3-yl)-N4-(8-(2-((1-(2-(1-fluorocyclopropane-1-carboxamido)-3,3-dimethylbutanoyl)-4-hydroxypyrrolidine-2-carboxamido)methyl)-5-(4-methylthiazol-5-yl)phenoxy)octyl)terephthalamide] showed a pIC50 at CDK7/Cyclin H/MNAT1 of 7.92. In addition, the “CDK7 degradation (in words)” value at CDK7 (1 μM) is reported as “moderate reduction of CDK7 protein levels”.
For `Cc1ncsc1-c1ccc(CNC(=O)C2CC(O)CN2C(=O)C(NC(=O)C2(F)CC2)C(C)(C)C)c(OCCOCCOCCNC(=O)c2ccc(C(=O)Nc3n[nH]c4c3CN(C(=O)N[C@H](CN(C)C)c3ccccc3)C4(C)C)cc2)c1` (stereo partly drawn) [Compound 21, N1-(5-(((S)-2-(dimethylamino)-1-phenylethyl)carbamoyl)-6,6-dimethyl-1,4,5,6-tetrahydropyrrolo[3,4-c]pyrazol-3-yl)-N4-(2-(2-(2-(2-((1-(2-(1-fluorocyclopropane-1-carboxamido)-3,3-dimethylbutanoyl)-4-hydroxypyrrolidine-2-carboxamido)methyl)-5-(4-methylthiazol-5-yl)phenoxy)ethoxy)ethoxy)ethyl)terephthalamide], in that order: 7.87 and “moderate reduction of CDK7 protein levels”.
As to `CC(=O)N[C@H](C(=O)N1C[C@H](O)C[C@H]1C(=O)N[C@@H](C)c1ccc(-c2scnc2C(=O)NCCCCCNC(=O)c2ccc(C(=O)Nc3n[nH]c4c3CN(C(=O)N[C@H](CN(C)C)c3ccccc3)C4(C)C)cc2)cc1)C(C)(C)C` [Compound 22, N1-(5-(5-(4-((S)-1-((2S,4R)-1-((S)-2-acetamido-3,3-dimethylbutanoyl)-4-hydroxypyrrolidine-2-carboxamido)ethyl)phenyl)thiazole-4-carboxamido)pentyl)-N4-(5-(((S)-2-(dimethylamino)-1-phenylethyl)carbamoyl)-6,6-dimethyl-1,4,5,6-tetrahydropyrrolo[3,4-c]pyrazol-3-yl)terephthalamide], the “CDK7 degradation (in words)” value on CDK7 (1 μM) is “moderate reduction of CDK7 protein levels”.
Take “N1-(5-(((R)-2-(dimethylamino)-1-phenylethyl)carbamoyl)-6,6-dimethyl-1,4,5,6-tetrahydropyrrolo[3,4-c]pyrazol-3-yl)-N4-((S)-14-((2S,4R)-4-hydroxy-2-(((S)-1-(4-(4-methylthiazol-5-yl)phenyl)ethyl)carbamoyl)pyrrolidine-1-carbonyl)-15,15-dimethyl-12-oxo-3,6,9-trioxa-13-azahexadecyl)terephthalamide [Compound 16]”: the pIC50 on CDK7/Cyclin H/MNAT1 (read-out: IC50 (CDK7 binding affinity, Table 2), VHL-based compounds, Adapta Eu kinase assay, Km ATP) is 7.86.

The values above are taken from publication PMC11316633 (European journal of medicinal chemistry, 2024).
